In ChEMBL document CHEMBL3612020:

Experiments:
[1] = Terminal half life in CD1 mouse at 10 mg/kg, iv; type: ADME, organism-based; conditions: in vivo, read-out: beta t1/2 (converted)
In short: (§1)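 Male CD1 mice, n = 3 per time point, dosed iv or po. About 1 mL blood taken by cardiac puncture into heparinized tubes, kept on wet ice, centrifuged 10 min at 800 g, 4 °C. Plasma stored at −80 °C; drug levels measured by HPLC–QTOF-MS.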

Mus musculus = assay: Dose normalized AUClast in CD1 mouse at 10 mg/kg, iv; type: ADME, organism-based; conditions: in vivo; in short: as §1
[2] = Metabolic stability in mouse liver microsomes assessed as compound remaining at 5 uM after 60 mins by LC/MS/MS analysis in presence of NADPH; type: ADME; conditions: 1 h
In short: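 Mouse liver microsomes (0.5 mg/mL) with 5 µM test compound in 100 mM potassium phosphate pH 7.4 plus NADPH regenerating system (1.3 mM NADPH). Reaction started with microsomes, run in duplicate for 60 min, quenched with cold acetonitrile containing internal standard. Parent quantified by LC/MS/MS; cofactor-free controls included.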

[3] = AUClast in CD1 mouse at 30 mg/kg, po; type: ADME, organism-based; design: dose 30 mg/kg, route oral, time 0 - last; conditions: in vivo; in short: as §1
[4] = Tmax in CD1 mouse at 30 mg/kg, po; type: ADME, organism-based; conditions: in vivo; in short: as §1
[5] = Volume of distribution in CD1 mouse at 10 mg/kg, iv; type: ADME, organism-based; conditions: in vivo; in short: as §1
[6] = Cmax in CD1 mouse at 30 mg/kg, po; type: ADME, organism-based; design: dose 30 mg/kg, route oral; conditions: in vivo; in short: as §1
D-amino-acid oxidase = D-amino-acid oxidase (Homo sapiens, UniProt P14920); assay: Inhibition of recombinant human DAAO expressed in HEK cells using D-serine as substrate assessed as formation of alpha-keto acid, ammonia, […] after 20 mins by horseradish peroxidase/o-phenylenediamine-based assay; design: species or system HEK293
In short: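 Human DAAO from HEK cells: lysate in 50 mM Tris pH 8.5 with 100 µM FAD, sonicated, then ion-exchange purified with a 0–0.5 M NaCl gradient. […] Enzyme set to give 2.0 mOD/min uninhibited. Rate read as absorbance change at 411 nm. Mean ± SD of ≥4 experiments in most cases.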

[7] = Metabolic stability in mouse liver microsomes assessed as compound remaining at 5 uM after 60 mins by LC/MS/MS analysis in presence of UDPGA; type: ADME; conditions: 1 h
In short: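 Glucuronidation in mouse liver microsomes (0.5 mg/mL): 50 mM Tris-HCl pH 7.5, 8 mM MgCl2, 25 µg/mL alamethicin, pre-incubated at 37 °C. Started with 2 mM UDPGA (final), in duplicate, for 60 min. Quenched with cold acetonitrile plus internal standard; LC/MS/MS read-out, with cofactor-free controls.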

D-amino-acid oxidase, sequence (P14920 whole entry): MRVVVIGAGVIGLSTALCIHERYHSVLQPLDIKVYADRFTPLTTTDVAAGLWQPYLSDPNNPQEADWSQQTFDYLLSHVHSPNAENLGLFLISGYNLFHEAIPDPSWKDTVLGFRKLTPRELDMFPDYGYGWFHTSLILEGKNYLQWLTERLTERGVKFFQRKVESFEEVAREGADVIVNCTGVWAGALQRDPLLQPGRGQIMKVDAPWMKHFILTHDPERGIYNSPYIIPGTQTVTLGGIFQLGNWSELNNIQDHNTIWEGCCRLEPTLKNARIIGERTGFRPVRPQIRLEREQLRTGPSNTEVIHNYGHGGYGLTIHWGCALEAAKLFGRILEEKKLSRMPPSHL

IC50 (D-amino-acid oxidase) [nM] | SMILES | other results
 | O=c1[nH]nc(CCc2cc(F)cc(F)c2)cc1O | half-life [1]: 12 min; AUClast/dose (Mus musculus): 12.7 µg·h/mL; Stability [2]: 92%; AUC(0-t) [3]: 3900 ng·h/mL; Tmax [4]: 15 min; Vd [5]: 0.5 L/kg; Cmax [6]: 6600 ng/mL
70 | O=c1[nH]c(=O)n(CCc2ccccc2)nc1O | Stability [2]: >= 99%; Stability [7]: >= 99%
70 | Cc1cccc(CCn2nc(O)c(=O)[nH]c2=O)c1 | 
120 | COc1ccc(CCn2nc(O)c(=O)[nH]c2=O)cc1 | 
270 | COc1ccccc1CCn1nc(O)c(=O)[nH]c1=O | 
90 | O=c1[nH]c(=O)n(CCc2ccccc2O)nc1O | 
260 | CC(C)CCn1nc(O)c(=O)[nH]c1=O | 
220 | O=c1[nH]c(=O)n(Cc2ccc3ccccc3c2)nc1O | 
160 | O=c1[nH]c(=O)n(CCc2cccc(O)c2)nc1O | 
80 | Cc1ccccc1CCn1nc(O)c(=O)[nH]c1=O | 
2800 | Cn1nc(O)c(=O)[nH]c1=O | 
100 | O=c1[nH]c(=O)n(CCc2cccc(C(F)(F)F)c2)nc1O | 
50 | O=c1[nH]c(=O)n(CCc2ccc(F)cc2)nc1O | 
330 | O=c1[nH]c(=O)n(CCn2cccn2)nc1O | 
120 | COc1cccc(CCn2nc(O)c(=O)[nH]c2=O)c1 | 
1700 | O=c1[nH]c(=O)n(CCCc2ccccc2)nc1O | 
90 | Cc1ccc(CCn2nc(O)c(=O)[nH]c2=O)cc1 | 

SMILES | IC50 (D-amino-acid oxidase) [nM] | other results
O=c1[nH]c(=O)n(-c2ccccc2)nc1O | > 100000 | 
